Results published in ChEMBL document CHEMBL3856284, “Discovery, design and synthesis of 6H-anthra[1,9-cd]isoxazol-6-one scaffold as G9a inhibitor through a combination of shape-based virtual screening and structure-based molecular modification” (Bioorg Med Chem, 2016).
Calls of active or inactive are those of the source. The calls are words filed in the database; no cut-off is given here.

Assays:
MCF7 [1] = experiment: Induction of phenotypic changes in human MCF7 cells assessed as shrinkage at 4 uM after 24 hrs by inverted light microscopic method; type: functional, cell-based
In short: (§1)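 MCF-7 cells were incubated 24 h with 2, 4 or 8 µM compound, with an untreated group as control. Cell morphology (distortion, blebbing, shrinkage, rounding, necrosis) was examined under an inverted light microscope at ×200.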

MCF7 [2] = experiment: Induction of apoptosis in human MCF7 cells assessed as late apoptotic cells at 8 uM after 48 hrs by annexin V staining-based flow cytometric analysis (reference value: 11%); type: functional
MCF7 [3] = experiment: Induction of necrosis in human MCF7 cells at 8 uM after 24 hrs by inverted light microscopic method; type: functional, cell-based; in short: as §1
MCF7 [4] = experiment: Induction of apoptosis in human MCF7 cells assessed as appearance of apoptotic bodies after 24 hrs by Hoechst 33258 staining-based fluorescence microscopy; type: functional, cell-based
MCF7 [5] = experiment: Induction of apoptosis in human MCF7 cells assessed as viable cells at 4 uM after 48 hrs by annexin V staining-based flow cytometric analysis (reference value: 82.85%); type: functional; conditions: MCF7, 48 h, read-out: Activity
MCF7 [6] = experiment: Induction of phenotypic changes in human MCF7 cells assessed as round in shape at 8 uM after 24 hrs by inverted light microscopic method; type: functional, cell-based; in short: as §1
[7] = molecular target: T1, Histone-lysine N-methyltransferase EHMT2 (Homo sapiens) (UniProt Q96KQ7); experiment: Inhibition of G9a in human MCF7 cells assessed as decrease in trimethylation level of H3K9 after 48 hrs by Western blot method; type: cell-based
T1 sequence (whole entry): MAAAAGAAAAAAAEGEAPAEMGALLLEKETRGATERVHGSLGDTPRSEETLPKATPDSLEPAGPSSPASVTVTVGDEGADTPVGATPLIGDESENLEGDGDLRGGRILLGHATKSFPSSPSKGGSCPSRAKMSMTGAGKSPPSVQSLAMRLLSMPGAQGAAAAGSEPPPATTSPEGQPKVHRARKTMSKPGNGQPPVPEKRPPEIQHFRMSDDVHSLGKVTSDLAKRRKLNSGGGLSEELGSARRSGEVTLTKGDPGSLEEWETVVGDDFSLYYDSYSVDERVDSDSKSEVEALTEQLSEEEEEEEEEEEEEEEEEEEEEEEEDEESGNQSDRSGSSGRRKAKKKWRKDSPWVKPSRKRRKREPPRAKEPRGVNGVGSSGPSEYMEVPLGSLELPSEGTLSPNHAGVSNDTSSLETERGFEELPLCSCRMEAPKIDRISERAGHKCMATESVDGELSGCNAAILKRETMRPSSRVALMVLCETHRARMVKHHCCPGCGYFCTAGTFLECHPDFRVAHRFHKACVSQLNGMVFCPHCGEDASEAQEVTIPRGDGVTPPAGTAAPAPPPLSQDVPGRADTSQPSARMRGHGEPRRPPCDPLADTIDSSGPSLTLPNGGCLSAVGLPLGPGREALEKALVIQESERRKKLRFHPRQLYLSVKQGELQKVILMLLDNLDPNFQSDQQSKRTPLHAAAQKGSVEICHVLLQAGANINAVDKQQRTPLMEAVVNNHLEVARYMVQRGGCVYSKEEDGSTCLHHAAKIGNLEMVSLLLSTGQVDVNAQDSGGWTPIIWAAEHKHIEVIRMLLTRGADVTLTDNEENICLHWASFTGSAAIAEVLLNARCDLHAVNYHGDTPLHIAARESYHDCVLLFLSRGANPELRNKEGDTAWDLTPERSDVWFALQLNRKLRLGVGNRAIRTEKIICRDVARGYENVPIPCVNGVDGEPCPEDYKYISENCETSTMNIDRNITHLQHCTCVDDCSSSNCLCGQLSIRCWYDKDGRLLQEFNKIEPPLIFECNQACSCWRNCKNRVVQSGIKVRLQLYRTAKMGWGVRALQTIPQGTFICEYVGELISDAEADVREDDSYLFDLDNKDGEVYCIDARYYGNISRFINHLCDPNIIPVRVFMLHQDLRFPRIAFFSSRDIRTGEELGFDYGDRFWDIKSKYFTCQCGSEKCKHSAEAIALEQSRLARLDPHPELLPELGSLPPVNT

Mus musculus [8] = experiment: Half life in mouse at 10 mg/kg, po after 5 mins to 24 hrs by LC-MS/MS analysis; conditions: in vivo
MCF7 [9] = experiment: Induction of apoptosis in human MCF7 cells assessed as necrotic cells at 4 uM after 48 hrs by annexin V staining-based flow cytometric analysis (reference value: 5.65%); type: functional
MCF7 [10] = experiment: Induction of apoptosis in human MCF7 cells assessed as early apoptotic cells at 8 uM after 48 hrs by annexin V staining-based flow cytometric analysis (reference value: 0.5%); type: functional
MCF7 [11] = experiment: Induction of phenotypic changes in human MCF7 cells at 2 uM after 24 hrs by inverted light microscopic method; type: functional, cell-based; in short: as §1
Mus musculus [12] = experiment: Volume of distribution in mouse at 10 mg/kg, iv after 2 mins to 24 hrs by LC-MS/MS analysis; conditions: in vivo
[13] = molecular target: T2, Histone-lysine N-methyltransferase EHMT2 (Homo sapiens, UniProt Q96KQ7); experiment: Inhibition of G9a (unknown origin) using biotinylated-histone H3 (1 to 21 residues)/S-adenosyl-methionine as substrate/methyl donor after 3 hrs by AlphaScreen assay
T2 sequence (Q96KQ7 whole entry): T1 sequence (whole entry)
In short: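 AlphaScreen G9a assay. Compounds were first screened at 10 µM. IC50 came from concentration-response curves of ten escalating concentrations (0.1 nM–10 µM), using two independent experiments, reported as mean ± SD.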

[14] = Antiproliferative activity against human HCT116 cells assessed as inhibition of cell viability after 72 hrs by MTT assay; type: functional, cell-based; conditions: HCT-116, 72 h
Mus musculus [15] = experiment: Oral bioavailability in mouse at 10 mg/kg after 5 mins to 24 hrs by LC-MS/MS analysis; conditions: in vivo
Mus musculus [16] = experiment: Tmax in mouse at 10 mg/kg, po after 5 mins to 24 hrs by LC-MS/MS analysis; conditions: in vivo
MCF7 [17] = experiment: Induction of phenotypic changes in human MCF7 cells assessed as membrane blebbing at 4 uM after 24 hrs by inverted light microscopic method; type: functional, cell-based; in short: as §1
Mus musculus [18] = experiment: Clearance in mouse at 10 mg/kg, po after 5 mins to 24 hrs by LC-MS/MS analysis; conditions: in vivo
[19] = Antiproliferative activity against human MCF7 cells assessed as inhibition of cell viability after 72 hrs by MTT assay; type: functional, cell-based; conditions: MCF7, 72 h
Mus musculus [20] = experiment: Half life in mouse at 10 mg/kg, iv after 2 mins to 24 hrs by LC-MS/MS analysis; conditions: in vivo
MCF7 [21] = experiment: Induction of apoptosis in human MCF7 cells assessed as viable cells at 2 uM after 48 hrs by annexin V staining-based flow cytometric analysis (reference value: 82.85%); type: functional; conditions: MCF7, 48 h, read-out: Activity
MCF7 [22] = experiment: Induction of apoptosis in human MCF7 cells assessed as necrotic cells at 8 uM after 48 hrs by annexin V staining-based flow cytometric analysis (reference value: 5.65%); type: functional

## O=C1c2ccccc2-c2onc3c(N4CCCCC4)cc(NCCN4CCCC4)c1c23
MCF7 [1]
  Activity: Active
MCF7 [2]
  Activity: 30.05%
MCF7 [3]
  Activity: Active
MCF7 [4]
  Activity: Dose-dependent effect
MCF7 [5]
  viability at 4 µM: 70%
MCF7 [6]
  Activity: Active
[7]
  inhibition: Dose-dependent effect
Mus musculus [8]
  half-life: 4 h
MCF7 [9]
  Activity: 3.1%
MCF7 [10]
  Activity: 2.75%
MCF7 [11]
  Activity: Active
Mus musculus [12]
  Vd: 80.2 L/kg
[13]
  IC50: 2.18 µM
[14]
  IC50: 3.18 µM
Mus musculus [15]
  bioavailability: 55.5%
Mus musculus [16]
  Tmax: 6.7 h
MCF7 [17]
  Activity: Active
Mus musculus [18]
  CL/F: 253 mL/min/kg
[19]
  IC50: 4.52 µM
Mus musculus [20]
  half-life: 6.9 h
MCF7 [21]
  viability at 2 µM: 78.2%
MCF7 [22]
  Activity: 0.75%
